What was measured:
[1] = system: PDE3; conditions: cited from earlier work
[2] = system: HFrEF patients; assay: Tolerability / adverse events in HFrEF patients; assay type: in vivo, human
Summary of the method: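 In a blinded, placebo-controlled study, stable HFrEF patients on guideline therapy were randomised 3:1 in sequential cohorts. Each received one oral liquid dose (10, 30 or 90 mg) or placebo after an ≥8 h fast. Monitoring ran 5 h post-dose, with a follow-up visit on Day 5 ± 1 (exam, ECG, blood and urine labs). Adverse events were recorded at each visit per protocol.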

[3] = system: HFrEF patients; assay: Supine and orthostatic blood pressure and heart rate in HFrEF patients; assay type: in vivo, human
Summary of the method: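 Fasted HFrEF patients were randomised 3:1 to one oral liquid dose (10, 30 or 90 mg) or placebo. Supine BP and HR were taken by automated cuff every 10 min from 30 min pre-dose to 120 min post-dose, then every 30 min to 5 h. Orthostatic readings were taken at 60 ± 5 and 240 ± 15 min and on Day 5, after 1, 3 and 5 min standing. Time course versus placebo by ANCOVA; orthostatic change by ANOVA.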

[4] = system: PDE1; conditions: cited from earlier work
[5] = system: PDE1A; conditions: read-out: IC50 for PDE1A; cited from earlier work
[6] = system: plasma cGMP and cAMP levels; assay: Plasma cAMP and cGMP by LC/MS/MS in HFrEF patients; assay type: in vivo, human; conditions: baseline versus 2 hours after dosing
Summary of the method: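 HFrEF patients received one oral dose of test compound (10, 30 or 90 mg) or placebo. Plasma was sampled at baseline and 2 h post-dose and stored frozen. cAMP and cGMP were measured by a validated LC/MS/MS method with quantitation limits of 20 to 5000 […].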

[7] = system: PDE5; conditions: cited from earlier work
[8] = system: PDE1C; conditions: read-out: IC50 for PDE1C; cited from earlier work
[9] = system: HFrEF patients; assay: Echo-Doppler hemodynamics, baseline versus 2 hours post-dose, in HFrEF patients; assay type: in vivo, human
Summary of the method: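 Single oral dose (10, 30 or 90 mg, or placebo; randomised 3:1; n=9/dose) in fasted HFrEF patients. Transthoracic 2D Doppler echo at baseline and 120 ± 15 min, read blinded in a core lab. Cuff BP/HR taken at imaging. Outputs: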

[10] = system: HFrEF patients; assay: 12-lead ECG QTc and Holter arrhythmia monitoring in HFrEF patients; assay type: in vivo, human
Summary of the method: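 HFrEF patients fasted ≥8 h took one oral liquid dose of test compound (10, 30 or 90 mg) or placebo, randomised 3:1. 12-lead ECG at baseline, 120 ± 15 min post-dose and Day 5 ± 1. Continuous bedside telemetry plus Holter recording. Holter gave hourly supraventricular and ventricular runs and ectopic-beat burden versus pre-dose.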

[11] = Plasma pharmacokinetics after single oral dose in HFrEF patients; assay type: in vivo, human
Summary of the method: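 After a single oral liquid dose (10, 30 or 90 mg) in fasted HFrEF patients, plasma was drawn pre-dose and at 5, 15, 30, 45, 90 and 120 min on Day 1, and again on Day 5. Parameters: AUC 0–2 h, Cmax, Tmax, lag time. Half-life was estimated from Day 5 levels relative to peak. Data analysed by two-way repeated-measures ANOVA.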

[12] = system: rats; conditions: cited from earlier work

## CN1C(=O)c2c(nn(Cc3ccc(-c4cccc(F)n4)cc3)c2Nc2ccccc2)N2C1=N[C@@H]1CCC[C@@H]12 [ITI-214]
[1]
  selectivity for PDE1 over PDE3: 94,000 fold
[2]; 27 subjects treated
  feeling hot, share of subjects: 7%
  headache, share of subjects: 7%
  hypotension, share of subjects: 11%
  orthostatic hypotension, share of subjects: 11%
  parosmia, share of subjects: 15%
  taste disorder, share of subjects: 7%
[2]; all ITI-214 doses
  subjects with mild adverse events: 11 of the 27 subjects
[2]; any time in the study
  serious adverse events: no serious adverse events
[2]; single dose
  tolerability: well-tolerated
[3]; over 2 hours post-dose, each dose
  diastolic BP change: declined
[3]; single oral dose 10-90 mg
  increase in heart rate: 5-9 bpm
[3]; upon standing
  orthostatic SBP changes versus placebo: No SBP changes were significantly different
[4]; versus LuAF41228 and LuAF58027
  potency relative to either Lu-compound (more potent): > 1000 x
[5]
  IC50: 0.035 nM
[6]
  plasma cAMP level: did not significantly change
  plasma cGMP level: did not significantly change
[7]
  selectivity for PDE1 over PDE5: 19,000 fold
[8]
  IC50: 0.035 nM
[9]; 10 mg, baseline to 120 minutes
  median change in PWRi (mean LV power index): 0.018 (IQR 0.122) Watts/mL^2·10^4
  median rise in cardiac output: 0.717 L/min
[9]; 30 mg
  E/E’: small rise
[9]; 30 mg, baseline to 120 minutes
  change in systemic vascular resistance: −564 dynes·s/cm^−5
  median change in PWRi (mean LV power index): 0.143 (IQR 0.154) Watts/mL^2·10^4
  median rise in cardiac output: 0.830 L/min
[9]; 90 mg, baseline to 120 minutes
  change in systemic vascular resistance: −370 dynes·s/cm^−5
  median change in PWRi (mean LV power index): 0.083 (IQR 0.126) Watts/mL^2·10^4
  median rise in cardiac output: 0.666 L/min
[9]; 90 mg, pre versus post dose
  percent increase in cardiac output: 18%
  percent increase in mPWRi: 33%
[9]; all doses
  total LV afterload (Ea): significantly reduced
[9]; baseline to 120 minutes
  end-diastolic volume: little effect
  isovolumic relaxation time: little effect
[10]; 10 mg, 120 minutes post-dose versus baseline
  change in QTc: 1 ± 9 ms
[10]; 10 mg, Day 5 versus baseline
  change in QTc: -13 ± 17 ms
[10]; 30 mg, 120 minutes post-dose versus baseline
  change in QTc: -4 ± 18 ms
[10]; 30 mg, Day 5 versus baseline
  change in QTc: -19 ± 22 ms
[10]; 90 mg, 120 minutes post-dose versus baseline
  change in QTc: -4 ± 24 ms
[10]; 90 mg, Day 5 versus baseline
  change in QTc: -16 ± 19 ms
[10]; compared to pre-dosing
  arrhythmia outcomes (Holter): no clinical change
[11]; after five days, at each dose
  drug level as % of peak concentration: 2-3%
[11]; after oral dosing
  time at which peak concentration was achieved: ≤ 45 min
[11]; human, plasma, oral
  half-life: ~22 h
[11]; human, plasma, po, 90 mg
  Tmax: 0.75 to 1.1 h

## CCC(CC)Nc1ncnc2c(OC)c(OC)ccc12 [LuAF41228]
[12]
  lowering of blood pressure: ≥ 15 mmHg

## CCOC(=O)C1=C[C@]2(CC)CCCN3CCc4c(n1c1ccccc41)[C@@H]32 [vinpocetine, reference compound]
[4]
  PDE1 inhibitor potency relative to ITI-214 (less potent): < 10^6
